Data on 12 molecules can be found in ChEMBL document CHEMBL1772975, “Novel potent and selective σ ligands: evaluation of their agonist and antagonist properties” (J Med Chem, 2011).

The species named for one test is Cavia porcellus. In words: Selectivity ratio of Ki for sigma 1 receptor in guinea pig brain membranes to Ki for sigma 2 receptor in guinea pig brain membranes. It is filed as cell membranes.
Test [1] is described as follows: Displacement of [3H]DTG from sigma 2 receptor in guinea pig brain membranes after 120 mins. It counts as cell membranes, Cavia porcellus, Membrane.
For test [2], the target named is Sigma non-opioid intracellular receptor 1 (Cavia porcellus, UniProt Q60492). In words: Displacement of [3H]-(+)-pentazocine from sigma 1 receptor in guinea pig brain membranes after 150 mins. It counts as cell membranes, Membrane.
Sigma non-opioid intracellular receptor 1, sequence (Q60492 whole entry): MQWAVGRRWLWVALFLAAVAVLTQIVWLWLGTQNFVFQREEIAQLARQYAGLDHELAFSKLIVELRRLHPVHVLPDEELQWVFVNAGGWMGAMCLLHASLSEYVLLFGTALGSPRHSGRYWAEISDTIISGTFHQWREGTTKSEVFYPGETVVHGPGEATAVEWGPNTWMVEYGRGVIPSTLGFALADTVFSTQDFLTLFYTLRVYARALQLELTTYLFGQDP
The target in test [3] is Sigma non-opioid intracellular receptor 1 (Cavia porcellus) (UniProt Q60492). The experiment in a line: Displacement of [3H]-(+)-pentazocine from sigma 1 receptor in guinea pig brain membranes after 150 mins in presence of 1 mM to 250 uM of phenytoin. The note with it: Membrane. It is filed as cell membranes. The method in brief:
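Guinea pig brain [3H](+)-pentazocine competition binding run without phenytoin and with 250 μM or 1 mM phenytoin. Ki ratios (control/with phenytoin) computed. Hill analysis of competition curves. Cocaine served as the putative σ1 agonist control.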

Test [4] deals with Adrenergic receptor alpha-1 (Rattus norvegicus) (UniProt P15823+P23944+P43140). In words: Binding affinity to adrenergic alpha1 receptor in rat cortex.
Test [5] concerns the target D(3) dopamine receptor (Rattus norvegicus) (UniProt P19020). In words: Binding affinity to dopamine D3 receptor in rat olfactory tubercle. It counts as tissue-based.
The nature of test [6]: Binding affinity to dopamine D4.2 receptor.
Test [7] deals with D(1A) dopamine receptor (Rattus norvegicus) (UniProt P18901). The experiment in a line: Binding affinity to dopamine D1 receptor in rat striatum. It is filed as tissue-based.
D(1A) dopamine receptor (Rattus norvegicus), sequence (P18901 whole entry): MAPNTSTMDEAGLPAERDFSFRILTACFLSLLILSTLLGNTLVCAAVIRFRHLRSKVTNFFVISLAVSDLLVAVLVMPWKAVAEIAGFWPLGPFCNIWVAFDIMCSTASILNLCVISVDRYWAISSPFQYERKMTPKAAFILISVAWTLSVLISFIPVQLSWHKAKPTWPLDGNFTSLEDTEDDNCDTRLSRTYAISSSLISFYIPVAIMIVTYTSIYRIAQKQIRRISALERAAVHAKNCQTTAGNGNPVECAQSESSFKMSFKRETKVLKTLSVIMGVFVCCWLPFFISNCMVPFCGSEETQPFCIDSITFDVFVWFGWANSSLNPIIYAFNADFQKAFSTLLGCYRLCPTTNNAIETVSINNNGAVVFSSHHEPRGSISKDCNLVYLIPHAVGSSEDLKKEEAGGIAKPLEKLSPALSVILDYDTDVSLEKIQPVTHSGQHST
Another test relates to LNCaP. The experiment in a line: Antiproliferative activity against human LNCAP cells at 100 uM after 48 hrs. It counts as functional, cell-based. The procedure, abridged:
(§1)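 LNCaP (hormone-sensitive) and PC3 (hormone-refractory) prostate tumour cells exposed to 100 μM compound for 48 h; antiproliferative effect measured. Haloperidol and haloperidol metabolite II run as references.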

Test [8] can be described thus: Partial agonist activity at sigma 2 receptor in guinea pig longitudinal muscle/myenteric plexus assessed as inhibition of electrically-induced contraction. It counts as functional, Cavia porcellus. The procedure, abridged: (§2)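 Guinea pig ileum preparation with sigma-1 receptors desensitized. Electrically evoked contractions recorded in an isolated organ bath; a dose-response curve was built from the inhibition of the evoked contractions.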

Test [9] concerns the target Mu-type opioid receptor (Rattus norvegicus) (UniProt P33535). The experiment in a line: Displacement of [3H]naloxone from mu opioid receptor in rat brain membranes. It counts as cell membranes.
In test [10] the target is D(2) dopamine receptor (Rattus norvegicus) (UniProt P61169). In words: Binding affinity to dopamine D2 receptor in rat striatum. It counts as tissue-based.
D(2) dopamine receptor (Rattus norvegicus), sequence (P61169 whole entry): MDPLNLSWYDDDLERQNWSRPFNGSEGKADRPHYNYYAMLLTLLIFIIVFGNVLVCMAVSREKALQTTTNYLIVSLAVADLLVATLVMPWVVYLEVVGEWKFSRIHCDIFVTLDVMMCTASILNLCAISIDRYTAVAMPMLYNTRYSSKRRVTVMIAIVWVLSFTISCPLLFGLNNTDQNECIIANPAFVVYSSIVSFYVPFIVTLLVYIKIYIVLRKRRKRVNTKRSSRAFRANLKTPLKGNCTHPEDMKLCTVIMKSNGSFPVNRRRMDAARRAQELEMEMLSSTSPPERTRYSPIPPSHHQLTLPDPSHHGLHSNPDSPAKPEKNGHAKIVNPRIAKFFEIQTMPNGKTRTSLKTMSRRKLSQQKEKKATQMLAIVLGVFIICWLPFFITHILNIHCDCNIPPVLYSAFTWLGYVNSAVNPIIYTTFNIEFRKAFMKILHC
Test [11] deals with 5-hydroxytryptamine receptor 2A (Rattus norvegicus) (UniProt P14842). In words: Binding affinity to 5-HT2A receptor in rat cortex. It counts as tissue-based.
5-hydroxytryptamine receptor 2A (Rattus norvegicus), sequence (P14842 whole entry): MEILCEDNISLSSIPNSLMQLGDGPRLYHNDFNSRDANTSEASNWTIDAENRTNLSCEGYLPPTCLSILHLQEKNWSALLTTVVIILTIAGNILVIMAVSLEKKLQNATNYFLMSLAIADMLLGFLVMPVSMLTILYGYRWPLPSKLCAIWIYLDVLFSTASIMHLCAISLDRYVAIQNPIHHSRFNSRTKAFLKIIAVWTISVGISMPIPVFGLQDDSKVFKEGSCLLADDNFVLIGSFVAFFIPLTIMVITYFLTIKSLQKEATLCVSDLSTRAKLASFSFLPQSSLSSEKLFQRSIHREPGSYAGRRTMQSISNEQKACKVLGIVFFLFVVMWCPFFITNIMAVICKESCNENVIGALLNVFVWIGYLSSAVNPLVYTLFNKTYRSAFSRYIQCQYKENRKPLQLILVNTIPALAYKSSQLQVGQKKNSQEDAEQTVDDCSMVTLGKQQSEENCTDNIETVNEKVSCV
Test [12] in a line: Agonist activity at sigma 2 receptor in guinea pig longitudinal muscle/myenteric plexus assessed as inhibition of electrically-induced contraction. It is filed as functional. The note with it: Cavia porcellus. The method in brief: as §2
For a further test, the system named is PC-3. The experiment in a line: Antiproliferative activity against human PC3 cells at 100 uM after 48 hrs. It is filed as functional, cell-based. The procedure, abridged:
as §1

Test [13] has as its system Rattus norvegicus. In words: Potentiation of (-)-U50488H-induced antinociceptive activity in Sprague-Dawley rat assessed as mean AUC of thermal-stimulus induced tail flick latency for 60 mins at 1 mg/kg, sc treated 45 mins before (-)-U50488H challenge. It is filed as functional. The conditions noted are these: route subcutaneous. The procedure, abridged: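 Rats were pretreated sc with test compound at 1 mg/kg 45 min before the κ agonist (−)-U50,488H at 5 mg/kg sc. Thermal-stimulus tail flick latency was taken as percent change from basal over 60 min and summarised as MAUC after the last injection. Groups were compared with saline- and U50,488H-only groups, n = 8–10, mean ± SD, p < 0.05.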

Test [14] concerns Rattus norvegicus. The experiment in a line: Antinociceptive activity in Sprague-Dawley rat assessed as mean AUC of thermal-stimulus induced tail flick latency for 60 mins at 1 mg/kg, sc. It counts as functional, organism-based. Further details: dose 1 mg/kg. The method in brief: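 Rats given test compound 1 mg/kg sc alone. Tail flick latency to thermal stimulation, expressed as percent change from basal, tracked over a 60 min window. Summarised as mean area under the curve (MAUC) after the last injection. Compared against saline-treated rats, n = 8–10 per group, mean ± SD, significance at p < 0.05.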

Structures are written as SMILES. Calls of active or inactive are those of the source. The calls are words filed in the database; no cut-off is given here.

Sigma non-opioid intracellular receptor 1 (Cavia porcellus), sequence (Q60492 whole entry): as the sequence (Q60492 whole entry) above
D(3) dopamine receptor (Rattus norvegicus), sequence (P19020 whole entry): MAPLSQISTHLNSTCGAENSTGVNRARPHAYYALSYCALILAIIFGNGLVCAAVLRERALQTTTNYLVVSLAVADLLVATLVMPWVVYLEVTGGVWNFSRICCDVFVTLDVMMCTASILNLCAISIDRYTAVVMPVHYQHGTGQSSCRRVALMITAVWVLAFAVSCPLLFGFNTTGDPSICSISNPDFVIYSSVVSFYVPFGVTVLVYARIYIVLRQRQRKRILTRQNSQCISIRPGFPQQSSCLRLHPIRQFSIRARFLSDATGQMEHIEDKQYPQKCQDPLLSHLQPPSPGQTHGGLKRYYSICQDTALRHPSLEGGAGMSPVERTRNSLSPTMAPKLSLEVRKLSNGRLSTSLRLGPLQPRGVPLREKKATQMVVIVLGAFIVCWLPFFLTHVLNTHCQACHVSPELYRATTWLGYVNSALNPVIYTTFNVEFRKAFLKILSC
Mu-type opioid receptor (Rattus norvegicus), sequence (P33535 whole entry): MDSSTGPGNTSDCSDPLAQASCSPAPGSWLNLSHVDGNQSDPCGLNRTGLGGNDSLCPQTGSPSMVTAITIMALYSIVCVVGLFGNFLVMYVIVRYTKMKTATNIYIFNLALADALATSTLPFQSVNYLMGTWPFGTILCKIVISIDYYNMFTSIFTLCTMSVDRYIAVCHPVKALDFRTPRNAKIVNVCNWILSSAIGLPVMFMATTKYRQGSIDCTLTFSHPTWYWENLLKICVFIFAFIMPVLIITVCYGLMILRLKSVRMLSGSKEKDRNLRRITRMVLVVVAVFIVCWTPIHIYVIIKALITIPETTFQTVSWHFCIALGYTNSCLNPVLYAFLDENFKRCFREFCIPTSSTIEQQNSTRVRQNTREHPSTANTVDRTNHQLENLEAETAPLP

Turning to `COC(=O)[C@]1(c2ccccc2)C[C@@H]1CN1[C@@H]2CC[C@H]1C[C@@](O)(c1ccc(Cl)cc1)C2`, in the test filed under Cavia porcellus, the Ratio Ki stood at 1.3. The Ki is 58.3 nM in test [1] and 44 nM in [2].
The corresponding values for `O=C(CCCc1ccccc1)OC(CCCN1CCC(O)(c2ccc(Cl)cc2)CC1)c1ccc(F)cc1` (racemic) are 0.18, 0.98 nM and 5.4 nM.
With `COC(=O)[C@H]1[C@@H](OC(=O)c2ccccc2)C[C@@H]2CC[C@H]1N2C`, the inhibition result in test [3] was “inactive”.
Regarding `COC(=O)[C@]1(c2ccccc2)C[C@@H]1CN1CCC(O)(c2ccc(Cl)cc2)CC1`, in test [3], the inhibition entry is “Active”. Also, the Ki in test [1] came out at 21.9 nM; in [2], 3.95 nM.
For `COC(=O)[C@]1(c2ccccc2)C[C@@H]1CN1CCC(O)(c2ccccc2)CC1`, the Ratio Ki in the test listed under Cavia porcellus was determined as 5.6. Also, the Ki in [1] turned out to be 28.2 nM; in [2], 5.02 nM.
The corresponding values for `COC(=O)[C@@]1(c2ccccc2)C[C@H]1CN1C2C=C(c3ccc(Cl)cc3)CC1CC2` (mixture of isomers) are 2.8, 565 nM and 198 nM.
For the molecule `Cc1ccccc1NC(=N)Nc1ccccc1C` [DITOLYLGUANIDINE], the affinity in test [1] corresponds to a Ki of 23 nM. This lies in the double-digit nanomolar range.
For `COC(=O)[C@]1(c2ccccc2)C[C@@H]1CN1C2C=C(c3ccc(Cl)cc3)CC1CC2` (mixture of isomers), the Ratio Ki in the test listed under Cavia porcellus is 2.4. Besides, the Ki in [1] is 943 nM; in test [2], 397 nM.
`O=C(CCCN1CCC(O)(c2ccc(Cl)cc2)CC1)c1ccc(F)cc1` [HALOPERIDOL]: in test [1], the Ki was determined as 16 nM.
With `COC(=O)[C@@]1(c2ccccc2)C[C@H]1CN1[C@@H]2CC[C@H]1C[C@@](O)(c1ccc(Cl)cc1)C2`, the result (in test [4]; in test [5]; in test [6]; in [7]; in the test on LNCaP; in test [9]) was Active. The result (in test [10]; in [11]; with PC-3) was Active. Moreover, the Alpha max in test [8] is given as 0.4. The Ratio Ki in the test listed under Cavia porcellus worked out at 0.05. For the same molecule, the Ki was found to be 25.2 nM in test [1] and 520 nM in test [2]. For the same molecule, the EC50 in test [12] was determined as 2300 nM.
With `COC(=O)[C@@]1(c2ccccc2)C[C@H]1CN1CCC(O)(c2ccccc2)CC1`, the result in test [4], in test [5], in test [6], in test [7], in test [9] and in test [10] was Active. In addition, the result in test [11] was Active. In addition, in the test on Rattus norvegicus [13], the Activity was 118.2%. For the same molecule, the inhibition result in test [3] is “Active”. Besides, in the test with Rattus norvegicus [14], the result was inactive. Further, in the test filed under Cavia porcellus, the Ratio Ki was determined as 81.4. Besides, the Ki in test [1] came out at 571 nM; in test [2], 7.01 nM.
Turning to `COC(=O)[C@@]1(c2ccccc2)C[C@H]1CN1CCC(O)(c2ccc(Cl)cc2)CC1`, the Ki in test [1] is 23.4 nM; in [2] it was 5.61 nM.
